This note sets out measurements from ChEMBL document CHEMBL4041520, “Novel pyrimidine-2,4-dione-1,2,3-triazole and furo[2,3-d]pyrimidine-2-one-1,2,3-triazole hybrids as potential anti-cancer agents: Synthesis, computational and X-ray analysis and biological evaluation” (Eur J Med Chem, 2017).

One series concerns CFPAC-1. Nature of the series: Antiproliferative activity against human CFPAC-1 cells after 72 hrs by MTT assay. It is filed as functional, cell-based. The following applies: CFPAC-1, 72 h. The essentials:
(§1)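 Monolayers grown in DMEM with 10% FBS and 2 mM L-glutamine at 37 °C, 5% CO2. Cells seeded at 5000 per well on day 0. Compounds added in five 10-fold dilutions (0.01–100 µM), DMSO ≤0.1%, for 72 h. MTT absorbance converted to percentage growth versus untreated wells. IC50 by linear regression of the dose-response curve; highest concentration reported when not reached. Quadruplicate points, three experiments.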

The subject of another series is SW-620. Nature of the series: Antiproliferative activity against human SW620 cells after 72 hrs by MTT assay. The following applies: SW-620, 72 h. It is filed as functional, cell-based. The essentials: as §1
The subject of series [1] is HeLa. Nature of the series: Antiproliferative activity against human HeLa cells after 72 hrs by MTT assay. It is filed as functional, cell-based. An outline of the steps:
as §1

In the next series the test system is A549. Nature of the series: Antiproliferative activity against human A549 cells after 72 hrs by MTT assay. It is filed as functional, cell-based. The following applies: A549, 72 h. The essentials:
as §1

Series [2] relates to HepG2. Nature of the series: Antiproliferative activity against human HepG2 cells after 72 hrs by MTT assay. It is filed as functional, cell-based. The following applies: HepG2, 72 h. The essentials:
as §1

In another series the test system is NIH3T3. Nature of the series: Antiproliferative activity against mouse NIH/3T3 cells after 72 hrs by MTT assay. It is filed as cell-based. The following applies: NIH3T3, 72 h. The essentials: as §1
Series [3] has as its system HeLa. Nature of the series: Induction of apoptosis in human HeLa cells assessed as late apoptotic cells at 2 times antiproliferative IC50 after 48 hrs by Annexin-V FITC/propidium iodide staining based fluorescence microscopic method (reference value: 2.3%). It is filed as functional. The essentials:
(§2)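 Cells seeded in 8-well chamber slides and exposed to compound at 2× IC50 for 48 h. After washing in incubation buffer, Annexin-V-FITC labelling for 15 min at room temperature. Cells fixed with 20% glycerol; PI used as nuclear stain. Scored by fluorescence microscopy as viable (PI-/AnnV-), early apoptotic (PI-/AnnV+), late apoptotic/primary necrotic (PI+/AnnV+) or secondary necrotic (PI+) percentages.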

Series [4] concerns HeLa. Nature of the series: Induction of apoptosis in human HeLa cells assessed as viable cells at 2 times antiproliferative IC50 after 48 hrs by Annexin-V FITC/propidium iodide staining based fluorescence microscopic method (reference value: 75%). It is filed as functional. An outline of the steps:
as §2

Series [5] relates to HeLa. Nature of the series: Induction of apoptosis in human HeLa cells assessed as early apoptotic cells at 2 times antiproliferative IC50 after 48 hrs by Annexin-V FITC/propidium iodide staining based fluorescence microscopic method (reference value: 20.4%). It is filed as functional. The essentials:
as §2

In series [6] the test system is HeLa. Nature of the series: Induction of apoptosis in human HeLa cells assessed as secondary necrotic cells at 2 times antiproliferative IC50 after 48 hrs by Annexin-V FITC/propidium iodide staining based fluorescence microscopic method (reference value: 2.3%). It is filed as functional. An outline of the steps: as §2
The target in series [7] is Wee1-like protein kinase (Homo sapiens) (UniProt P30291). Nature of the series: Inhibition of Wee-1 kinase phosphorylation in human HeLa cells at 2 times antiproliferative IC50 after 48 hrs by Western blot method. It is filed as cell-based. An outline of the steps: (§3)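 Cells seeded at 200000 per well and treated at 2× IC50 for 48 h. Lysed in RIPA buffer with protease inhibitors. 50 µg protein run on 12% Tris-glycine gels and transferred to PVDF. Blocked in 4% BSA/TBST, probed overnight at 4 °C with anti-p-SK1, ASAH1 or p-Wee1, then HRP secondary. Chemiluminescent detection; densitometry normalized to alpha-tubulin. Two independent experiments, mean ± SD.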

Series [8] shares this target. Nature of the series: Inhibition of Wee-1 kinase in human HeLa cells assessed as downregulation of ASAH at 2 times antiproliferative IC50 after 48 hrs by Western blot method. It is filed as cell-based. An outline of the steps:
as §3

The target is the same in series [9]. Nature of the series: Inhibition of Wee-1 kinase in human HeLa cells assessed as reduction in SK1 phosphorylation at 2 times antiproliferative IC50 after 48 hrs by Western blot method. It is filed as cell-based. The essentials:
as §3

A short description of series [10]: Mitochondrial toxicity in human HepG2 cells grown in presence of galactose. It is filed as cell-based. The essentials: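 HepG2 kept for more than 5 passages in glucose-free DMEM with 10 mM galactose, 2 mM glutamine, 5 mM HEPES, 10% FBS and 1 mM sodium pyruvate.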
Series [11] can be described thus: Mitochondrial toxicity in human HepG2 cells grown in presence of glucose. It is filed as cell-based.
Series [12] deals with Wee1-like protein kinase (Homo sapiens) (UniProt P30291). Nature of the series: Inhibition of Wee-1 kinase in human HepG2 cells assessed as reduction in SK1 phosphorylation at 2 times antiproliferative IC50 after 48 hrs by Western blot method. It is filed as cell-based. An outline of the steps: as §3
Series [13] has as its system HepG2. Nature of the series: Induction of apoptosis in human HepG2 cells assessed as late apoptotic cells at 2 times antiproliferative IC50 after 48 hrs by Annexin-V FITC/propidium iodide staining based fluorescence microscopic method relative to control. It is filed as functional. An outline of the steps:
as §2

In series [14] the test system is HepG2. Nature of the series: Induction of apoptosis in human HepG2 cells assessed as early apoptotic cells at 2 times antiproliferative IC50 after 48 hrs by Annexin-V FITC/propidium iodide staining based fluorescence microscopic method (reference value: 0.6%). It is filed as functional. The essentials:
as §2

In series [15] the target is Wee1-like protein kinase (Homo sapiens) (UniProt P30291). Nature of the series: Inhibition of Wee-1 kinase phosphorylation in human HepG2 cells at 2 times antiproliferative IC50 after 48 hrs by Western blot method. It is filed as cell-based. An outline of the steps:
as §3

Series [16] deals with HepG2. Nature of the series: Induction of apoptosis in human HepG2 cells assessed as secondary necrotic cells at 2 times antiproliferative IC50 after 48 hrs by Annexin-V FITC/propidium iodide staining based fluorescence microscopic method (reference value: 5.2%). It is filed as functional. An outline of the steps:
as §2

Series [17] relates to HepG2. Nature of the series: Induction of apoptosis in human HepG2 cells assessed as viable cells at 2 times antiproliferative IC50 after 48 hrs by Annexin-V FITC/propidium iodide staining based fluorescence microscopic method (reference value: 94.2%). It is filed as functional. An outline of the steps: as §2
Series [18] has as its target Wee1-like protein kinase (Homo sapiens) (UniProt P30291). Nature of the series: Inhibition of Wee-1 kinase in human HepG2 cells assessed as downregulation of ASAH at 2 times antiproliferative IC50 after 48 hrs by Western blot method. It is filed as cell-based. The essentials:
as §3

Another series has as its system WI-38. Nature of the series: Antiproliferative activity against human WI38 cells after 72 hrs by MTT assay. It is filed as cell-based. The following applies: WI-38, 72 h. The essentials:
as §1

Structures are written as SMILES. pIC50: −log10 of the molar value. Activity calls are given as the source filed them. The calls are words filed in the database; no cut-off is given here.

Wee1-like protein kinase (Homo sapiens), sequence (P30291 whole entry, looked up): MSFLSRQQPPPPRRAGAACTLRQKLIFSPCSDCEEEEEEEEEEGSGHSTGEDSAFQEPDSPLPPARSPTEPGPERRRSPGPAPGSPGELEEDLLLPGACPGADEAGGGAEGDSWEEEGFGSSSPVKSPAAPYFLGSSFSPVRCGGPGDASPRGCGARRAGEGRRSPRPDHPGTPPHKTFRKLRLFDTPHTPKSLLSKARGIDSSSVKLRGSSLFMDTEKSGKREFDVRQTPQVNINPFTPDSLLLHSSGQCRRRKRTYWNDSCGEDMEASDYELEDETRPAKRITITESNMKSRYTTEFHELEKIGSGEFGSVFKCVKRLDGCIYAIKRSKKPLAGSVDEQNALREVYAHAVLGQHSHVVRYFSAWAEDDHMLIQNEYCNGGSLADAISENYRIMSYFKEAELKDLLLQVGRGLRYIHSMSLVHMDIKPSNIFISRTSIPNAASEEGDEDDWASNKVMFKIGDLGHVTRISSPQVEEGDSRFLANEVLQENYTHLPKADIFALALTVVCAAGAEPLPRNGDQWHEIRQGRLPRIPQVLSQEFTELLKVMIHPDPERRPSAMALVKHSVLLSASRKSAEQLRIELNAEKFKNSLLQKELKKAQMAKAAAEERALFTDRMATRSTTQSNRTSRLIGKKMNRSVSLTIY

Turning to `O=c1c(Br)cn(Cc2cn(-c3cc(Cl)cc(Cl)c3)nn2)c(=O)n1Cc1cn(-c2cc(Cl)cc(Cl)c2)nn1`, the pIC50 in the series on CFPAC-1 was less than 4.00; with SW-620 it was less than 4.00; in the series on HeLa [1], less than 4.00; in the series with A549 it was 4.02; in the series on HepG2 [2], 4.37; in the series on NIH3T3, 5.37.

Consider `O=c1[nH]c(=O)n(Cc2cn(-c3ccccc3F)nn2)cc1Br`, for which the negative logarithm of the IC50 (pIC50) is less than 4.00 with CFPAC-1; not above 4.00 in the series with SW-620; 4.03 in the series with HeLa [1]; less than 4.00 with A549; less than 4.00 in the series on HepG2 [2]; 4.23 in the series on NIH3T3.

As to `O=c1[nH]c(=O)n(Cc2cn(-c3cc(Cl)cc(Cl)c3)nn2)cc1Br`, the pIC50 was 5.26 with CFPAC-1; 5.01 in the series with SW-620; 5.07 with HeLa [1]; 4.09 with A549; 5.12 in the series with HepG2 [2]; 5.94 in the series with NIH3T3.

As for `O=c1[nH]c(=O)n(Cc2cn(-c3ccc(F)cc3)nn2)cc1Br`, the negative-log IC50 (pIC50) is less than 4.00 in the series with CFPAC-1; less than 4.00 with SW-620; 4.14 in the series on HeLa [1]; 4.19 with A549; 4.16 in the series with HepG2 [2]; 4.29 in the series on NIH3T3.

`O=c1c(Br)cn(Cc2cn(-c3ccccc3F)nn2)c(=O)n1Cc1cn(-c2ccccc2F)nn1`: the Activity in the series on HeLa [3] is 1.8%; in the series on HeLa [4] it was 71.3%; in the series with HeLa [5], 23.9%; in the series on HeLa [6] it was 3%. The pIC50 was 5.34 in the series with CFPAC-1; 5.10 in the series with SW-620; 5.79 in the series with HeLa [1]; 5.27 with A549; 5.33 in series [10]; 5.15 in [11]. The pIC50 with HepG2 [2] was 5.15; in the series with NIH3T3, 6.23. For the same compound, the inhibition entry in series [7], in series [8] and in series [9] was “inactive” each time.

For `O=c1c(Br)cn(Cc2cn(-c3ccc(F)cc3)nn2)c(=O)n1Cc1cn(-c2ccc(F)cc2)nn1`, the inhibition entry in series [12] and in [18] was “inactive” in each case. Also, the negative-log IC50 (pIC50) was 5.16 with CFPAC-1; 5.01 in the series with SW-620; 4.90 in the series with HeLa [1]; 4.59 in the series on A549; 5.34 in series [10]; 5.32 in series [11]. The pIC50 in the series with HepG2 [2] was 5.35; in the series on NIH3T3, 7.15. For the same compound, the Activity worked out at 0% in the series with HepG2 [13], 26.6% in the series on HepG2 [14], 0.5% in the series on HepG2 [16] and 72.9% in the series with HepG2 [17]. The inhibition result in series [15] is “Active”.

Consider `O=c1[nH]c(=O)n(Cc2cn(-c3ccc(Cl)cc3)nn2)cc1Br`, for which the negative logarithm of the IC50 (pIC50) is 4.40 in the series with CFPAC-1; less than 4.00 in the series on SW-620; 4.48 in the series on HeLa [1]; 4.39 in the series on A549; 4.72 in the series with HepG2 [2]; 5.17 in the series with NIH3T3.

For `O=c1c(Br)cn(Cc2cn(-c3ccc(Cl)cc3)nn2)c(=O)n1Cc1cn(-c2ccc(Cl)cc2)nn1`, the inhibition result in series [12], in [15] and in [18] was “Active” throughout. In addition, the pIC50 is 5.23 in the series on CFPAC-1; 5.25 in the series with SW-620; 5.21 in the series on HeLa [1]; 5.13 in the series with A549; 5.15 in series [10]; 5.42 in series [11]. The pIC50 in the series on HepG2 [2] is 5.44; in the series on NIH3T3 it was 6.43. Further, the Activity in the series on HepG2 [13] stood at 0%; with HepG2 [14], 34.8%; in the series on HepG2 [16], 15.2%; in the series on HepG2 [17], 50%.

Turning to `O=c1c(I)cn(Cc2cn(-c3ccc(Cl)cc3)nn2)c(=O)n1Cc1cn(-c2ccc(Cl)cc2)nn1`, the pIC50 in the series with CFPAC-1 is less than 4.00; with WI-38 it was 7.52; with SW-620, less than 4.00; in the series on HeLa [1], 4.02; in the series on A549, 4.15; with HepG2 [2], less than 4.00.
